These results are taken from ChEMBL document CHEMBL4706680, “Small-Molecule HSP27 Inhibitor Abolishes Androgen Receptors in Glioblastoma” (J Med Chem, 2021).

One series relates to T98G. Briefly: Antiproliferative activity against human T98G cells overexpressing AR assessed as reduction in cell viability incubated for 48 hrs by MTT assay. The series is classed as functional, cell-based. An outline of the steps:
(§1)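 MTT assay; 3000 cells/well in RPMI 1640 or DMEM with 10% FBS, seeded 24 h, then exposed 48 h to a range of concentrations in DMSO (final ≤0.1%); vehicle controls. MTT 1 mg/mL for 2 h at 37 °C, dye dissolved in DMSO, absorbance 570 nm; eight replicates; IC50 by nonlinear regression.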

The next series relates to U-251. Briefly: Antiproliferative activity against human U-251 cells assessed as reduction in cell viability incubated for 48 hrs by MTT assay. The series is classed as functional, cell-based. To be noted: U-251, 48 h. An outline of the steps:
as §1

For the next series, the system named is A 172. Briefly: Antiproliferative activity against human A 172 cells assessed as reduction in cell viability incubated for 48 hrs by MTT assay. The series is classed as functional, cell-based. To be noted: A 172, 48 h. An outline of the steps:
as §1

The next series has as its system U-87 MG. Description: Antiproliferative activity against human U87 cells assessed as reduction in cell viability incubated for 48 hrs by MTT assay. The series is classed as functional, cell-based, U-87MG ATCC. An outline of the steps:
as §1

Series [1] in a line: Toxicity in CD1 mouse assessed as induction of dehydration at 80 mg/kg/day, ip administered thrice weekly and observed at day 5 to 7. The series is classed as organism-based. To be noted: in vivo, 72 h, time 3 day. In short, it runs like this: (§2)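 Male CD-1 mice, four per group, given 80 mg/kg in PBS IP three times weekly; vehicle DMSO. Mice were euthanized when toxicity signs appeared, otherwise at day 10. Body weight was recorded at first and last dosing days. Non-fasted cardiac blood was taken after euthanasia for an automated hematology analyzer.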

Series [2] is described as follows: Toxicity in CD1 mouse assessed as reduction in food consumption at 80 mg/kg/day, ip administered thrice weekly and observed at day 5 to 7. The series is classed as organism-based. The note with it: in vivo, 72 h, time 3 day. In short, it runs like this: as §2
Series [3] in a line: Toxicity in CD1 mouse assessed as decrease in body weight at 80 mg/kg/day, ip administered thrice weekly and observed at day 5 to 7. The series is classed as organism-based. To be noted: in vivo, 72 h, time 3 day. An outline of the steps: as §2
Series [4] in a line: Toxicity in CD1 mouse assessed as effect on WBC count at 80 mg/kg/day, ip administered thrice weekly by hematology analyzer. The series is classed as organism-based. To be noted: in vivo, 72 h, time 3 day. In short, it runs like this: as §2
A short description of series [5]: Toxicity in CD1 mouse assessed as effect on neutrophils count at 80 mg/kg/day, ip administered thrice weekly by hematology analyzer. The series is classed as organism-based. To be noted: in vivo, 72 h, time 3 day. In short, it runs like this: as §2
The nature of series [6]: Toxicity in CD1 mouse assessed as effect on lymphocyte at 80 mg/kg/day, ip administered thrice weekly by hematology analyzer. The series is classed as organism-based. The note with it: in vivo, 72 h, time 3 day. An outline of the steps:
as §2

Series [7] in a line: Toxicity in CD1 mouse assessed as effect on monocytes at 80 mg/kg/day, ip administered thrice weekly by hematology analyzer. The series is classed as organism-based. The note with it: in vivo, 72 h, time 3 day. In short, it runs like this: as §2
The nature of series [8]: Toxicity in CD1 mouse assessed as effect on eosinophil count at 80 mg/kg/day, ip administered thrice weekly by hematology analyzer. The note with it: in vivo, 72 h, time 3 day. The series is classed as organism-based. In short, it runs like this: as §2
The nature of series [9]: Toxicity in CD1 mouse assessed as effect on basophil count at 80 mg/kg/day, ip administered thrice weekly by hematology analyzer. The series is classed as organism-based. The note with it: in vivo, 72 h, time 3 day. An outline of the steps:
as §2

Series [10] can be described thus: Toxicity in CD1 mouse assessed as effect on RBC count at 80 mg/kg/day, ip administered thrice weekly by hematology analyzer. The series is classed as organism-based. The note with it: in vivo, 72 h, time 3 day. An outline of the steps:
as §2

Series [11] can be described thus: Toxicity in CD1 mouse assessed as effect on hemoglobin count at 80 mg/kg/day, ip administered thrice weekly by hematology analyzer. The series is classed as organism-based. The note with it: in vivo, 72 h, time 3 day. An outline of the steps: as §2
A short description of series [12]: Toxicity in CD1 mouse assessed as effect on hematocrit count at 80 mg/kg/day, ip administered thrice weekly by hematology analyzer. The series is classed as organism-based. The note with it: in vivo, 72 h, time 3 day. In short, it runs like this:
as §2

A short description of series [13]: Toxicity in CD1 mouse assessed as effect on MCV count at 80 mg/kg/day, ip administered thrice weekly by hematology analyzer. The series is classed as organism-based. The note with it: in vivo, 72 h, time 3 day. In short, it runs like this:
as §2

Series [14] in a line: Toxicity in CD1 mouse assessed as effect on MCH count at 80 mg/kg/day, ip administered thrice weekly by hematology analyzer. The series is classed as organism-based. To be noted: in vivo, 72 h, time 3 day. An outline of the steps:
as §2

A short description of series [15]: Toxicity in CD1 mouse assessed as effect on MCHC count at 80 mg/kg/day, ip administered thrice weekly by hematology analyzer. The series is classed as organism-based. The note with it: in vivo, 72 h, time 3 day. In short, it runs like this:
as §2

Series [16] is described as follows: Toxicity in CD1 mouse assessed as effect on RDW-CV at 80 mg/kg/day, ip administered thrice weekly by hematology analyzer. The note with it: in vivo, 72 h, time 3 day. The series is classed as organism-based. In short, it runs like this: as §2
Series [17] can be described thus: Toxicity in CD1 mouse assessed as effect on PLT at 80 mg/kg/day, ip administered thrice weekly by hematology analyzer. The series is classed as organism-based. The note with it: in vivo, 72 h, time 3 day. An outline of the steps: as §2
Series [18] is described as follows: Toxicity in CD1 mouse assessed as effect on MPV at 80 mg/kg/day, ip administered thrice weekly by hematology analyzer. The series is classed as organism-based. The note with it: in vivo, 72 h, time 3 day. In short, it runs like this:
as §2

Series [19] is described as follows: Dissociation constant, pKa of the compound. The series is classed as physicochemical.
Series [20] is described as follows: Toxicity in CD1 mouse assessed as acute pain at 80 mg/kg/day, ip administered thrice weekly and measured at day 10. The series is classed as organism-based. To be noted: in vivo, 72 h, time 3 day. An outline of the steps: as §2
Series [21] can be described thus: Toxicity in CD1 mouse assessed as decrease in body weight at 80 mg/kg/day, ip administered thrice weekly and measured at day 10. To be noted: in vivo, 72 h, time 3 day. The series is classed as organism-based. An outline of the steps: as §2
Series [22] deals with Heat shock protein beta-1 (Homo sapiens) (UniProt P04792). The note with it: T98G, dose 10.0 nM, time 12.0 hrs.

The structures appear in SMILES notation. Active and inactive are the calls of the source. The rule behind the calls is not given here.

Heat shock protein beta-1 (Homo sapiens), sequence (P04792 whole entry): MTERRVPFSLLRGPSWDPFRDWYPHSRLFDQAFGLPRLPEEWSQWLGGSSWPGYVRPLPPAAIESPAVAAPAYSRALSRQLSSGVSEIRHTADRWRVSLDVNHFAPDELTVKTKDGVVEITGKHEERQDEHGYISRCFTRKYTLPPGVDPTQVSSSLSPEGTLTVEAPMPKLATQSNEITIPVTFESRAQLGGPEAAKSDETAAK

`CCS(=O)(=O)N(C)c1ccc(NC(=O)c2ccc(OC)cc2)cc1OCc1cc(OC)ccc1OC`: the IC50 amounted to 5.71 nM in the series with T98G, 6.97 nM in the series with U-251, 8.21 nM in the series with A 172 and 7.83 nM with U-87 MG. Also, the Activity entry is “Toxic” in series [1]; “Toxic” in series [2]; “Toxic” in series [3]; “Non-Toxic” in [4]; “Non-Toxic” in [5]; “Non-Toxic” in series [6]. Also, the Activity entry in [7], in series [8], in [9], in series [10], in series [11] and in [12] was “Non-Toxic” throughout. Moreover, the Activity entry in series [13], in series [14], in series [15], in series [16], in series [17] and in series [18] was “Non-Toxic” throughout.

Regarding `COc1ccc(C(=O)Nc2ccc(N(C)S(C)(=O)=O)c(OCc3cc(OC)ccc3OC)c2)cc1`, the IC50 amounted to 1.85 nM in the series with T98G, 1.57 nM in the series with U-251, 3.13 nM in the series on A 172 and 3.05 nM in the series with U-87 MG. Moreover, the Activity entry is listed as “Toxic” in series [1]; “Toxic” in series [2]; “Toxic” in series [3]; “Non-Toxic” in series [4]; “Non-Toxic” in series [5]; “Non-Toxic” in series [6]. Besides, the Activity result in [7], in series [8], in series [9], in [10], in series [11] and in series [12] was “Non-Toxic” each time. Further, the Activity entry in [13], in series [14], in series [15], in series [16], in [17] and in series [18] was “Non-Toxic” in each case.

`CS(=O)(=O)Nc1ccc([N+](=O)[O-])cc1Oc1ccccc1` [NIMESULIDE] had a pKa in series [19] of 5.93.

For the compound `CCS(=O)(=O)Nc1ccc(NC(=O)c2ccc(OC)cc2)cc1OCc1cc(OC)ccc1OC`, the IC50 in the series with T98G is 4.87 nM; with U-251, 6.39 nM; in the series on A 172, 11.9 nM; in the series on U-87 MG, 6.74 nM. The Activity result in series [20], in [21] and in series [3] was “Non-Toxic” throughout.

In the case of `C[C@]12CCC(=O)C[C@@H]1CC[C@@H]1[C@@H]2CC[C@]2(C)[C@@H](O)CC[C@@H]12`, in series [22], the inhibition entry was “inactive”.
